Screening results: PubChem, SRMLSC
Only some compounds are listed: those with a hit (about 4.3% of all), similar ones and a draw of the others.
Yeast growth inh – growth inhibitors of yeast BB579 in restrictive medium, primary screen, yeast lifespan-shortening project, S. cerevisiae. inhibition, % at 10 µM. AID 804, 2007. OD615, 48 h. 140,000 tested, 0.51% active;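 active means inhibition above a set limit, 3 SD over the mean compound inhibition, cut at about 44% in these data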
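Assay system – yeast BB579 (DeaD) · Dosing – single compound dose of 10 µM, 0.25% DMSO final · Detection – OD615 turbidity measurement · Buffer or medium – CSMM-D restrictive synthetic medium containing dextrose (glucose) · Benchmarks – positive control amphotericin B 10 µg/mL · Incubation – 48 h exposure, 30 °C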
WT yeast gro inh – growth inhibition of WT strain, primary screen, mitochondrial fusion inhibitor project, WT and mutant strains, chemical genetic. mitochondrial fusion phenotypic screen. inhibition, % at 10 µM. 190,000 tested, 2.1% active; in the data active means inhibition above about 58%; tested in S. cerevisiae
RAM network inh – inhibitors of the yeast RAM network, primary screen, dse1pr::URA3 reporter, 5-FOA selection; S. cerevisiae dse1pr::URA3 reporter, 5-FOA growth OD615, 2 d; analog-sensitive cbk1-as2 kinase mutant strain; inhibition, % at 50 µM; 190,000 tested, 1.8% active;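 active means inhibition above a set limit, 3 SD over mean compound inhibition, cut at about 8.4% in these data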;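 further: 0% = DMSO-only wells with no growth and 100% = 10 µM 1-NA-PP1 full growth; inhibition rescues growth on 5-FOA so higher OD means more RAM inhibition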
Yeast lifespan up – compounds extending yeast replicative lifespan, primary screen, S. cerevisiae, OD615; S. cerevisiae growth with nicotinamide; deaD strain in restrictive glucose medium; inhibition of the nicotinamide effect, % at 10 µM; 130,000 tested, 0.68% active; AID 775, 2007;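 active means inhibition above a set limit, placed 3 SD over the median of all compounds, cut at about 26% in these data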;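 further: 0% = nicotinamide-treated wells and 100% = cells grown without nicotinamide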
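Measured by: optical density (absorbance) at 615 nm; System: modified budding yeast, DeaD strain; Medium: restrictive CSMM-D dextrose medium; Timing: 4 h preincubation then 48 h treatment at 30 °C.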
Active calls of the source: *; · = no result shown.

SMILES	Yeast growth inh	WT yeast gro inh	RAM network inh	Yeast lifespan up
OC1CCN(c2c3c(nc4cc(-c5ccc(Cl)cc5)nn24)CCC3)CC1	-24	-3	0	·
CN(C1=C(N2CCOCC2)C(=O)c2ccccc2C1=O)c1ccccc1	-17	19	8	11
CCSc1nc(C2CC2)cc(-c2ccco2)c1C#N	-32	18	10*	-17
CCOC(=O)CSc1ccc(S(=O)(=O)N2CCCCC2)cc1[N+](=O)[O-]	-51	10	8.7*	8
O=C(Cn1c(=O)oc2cc(S(=O)(=O)N3CCCCCC3)ccc21)NC1CCCCC1	-24	-13	8.8*	-10
COCc1nc2ccccc2n1Cc1cccc(C)c1	-50	17	-1	-6
Cc1ccc(/C=N/n2cc(-c3ccccc3)[nH]c2=S)s1	·	68*	7	·
CCCCn1c(SCc2cccc([N+](=O)[O-])c2)nc2ccsc2c1=O	-22	7	8	2
CC(=O)C(C)Oc1cc(C)cc2oc(=O)c(C)c(C)c12 (centres undefined)	-37	2	2	-23
CCO[C@@H]1OC(C(=O)NCc2nc3ccccc3[nH]2)=C[C@H](c2ccc(C(F)(F)F)cc2)[C@H]1CCCO	·	1	-1	·
C=CC[n+]1c(-c2ccc(Cl)cc2Cl)csc1Nc1ccc(NC(C)=O)cc1	·	86*	-1	·
Brc1ccccc1-n1nnc(-c2cccnc2)n1	·	1	2	·
COc1cc(S(=O)(=O)N(C)C2CCCCC2)c(C)cc1C	·	59*	1	·
CC1CCN(C(=S)NC(=O)c2cccs2)CC1	·	33	0	·
O=c1c2ccccc2c(-c2ccc(O)cc2)nn1-c1cccc(C(F)(F)F)c1	-26	83*	2	-6
COc1ccc(Cc2n[nH]c(=S)n(N)c2=O)cc1	·	0	1	·
CCOP(=O)(OCC)c1nc(-c2cccc3ccccc23)oc1NCc1ccccc1	-27	-15	6	-5
CCOC(=O)c1c(-c2ccc(C)cc2)csc1NC(=O)CCSc1nnc2ccccn12	-22	3	4	1
CCCCOC(=O)c1ccc(S(N)(=O)=O)o1	-31	-23	1	13
COc1ccc(-c2csc(NC(=O)CSc3ccc(Br)cc3)n2)c(OC)c1	-43	5	2	-2
CCOC(=O)N1CCN(S(=O)(=O)c2ccc(C)c(C)c2)CC1	-19	81*	0	9
CCOc1ccc(NC(=O)Cn2nnc(-c3ccccc3NC(=O)c3cccs3)n2)cc1	-19	14	8.4*	-3
CCN(CC)S(=O)(=O)c1cccc(NC(=O)c2ccc(Br)cc2)c1	·	70*	9.7*	·
O=C(COc1ccc(Cl)cc1Cl)NCCCCc1ccccc1	-75	76*	1	-12
COc1ccc(N2C(=O)CSC(c3ccccc3)C2=O)cc1 (centres undefined)	·	14	1	·
SMILES	Yeast growth inh	WT yeast gro inh	RAM network inh	Yeast lifespan up
COc1ccc(Nc2nnc(SCC(=O)Nc3ccc4[nH]c(=O)[nH]c4c3)s2)cc1	·	11	10*	·
CCOc1ccc(NC(=S)NNC(=O)CC(C)O)cc1 (centres undefined)	·	17	1	·
Cc1ccc(Nc2ncccc2C(=O)NCc2cccs2)c(C)c1	-18	67*	2	-8
COCCCNC(=S)Nc1cccc(S(=O)(=O)NC2=NCCC2)c1	·	-17	-1	·
O=C(N/N=C/C=C/c1ccccc1)C1CC1c1ccccc1 (centres undefined)	-32	64*	1	·
COc1ccc(C(=O)C/C(=C\C(=O)c2ccc(C)cc2)c2ccccc2)cc1	-23	46	11*	33*
Cc1ccc(-c2c(C(=O)NCc3ccc(F)cc3)oc(=O)c3ccccc23)cc1	-12	62*	4	0
CCNC(=S)N/N=C(\C)c1ccc2ccccc2c1OC(F)F	·	73*	3	·
O=C(/C(=N\Nc1ccccc1)Sc1nnnn1-c1ccccc1)c1ccccc1	-39	-13	8	30*
COc1ccccc1NC(=O)c1csc2c1CCCC2	-2	-6	-1	-33
